Square brackets hold non-standard residues; d marks the D form. Ends that are not written are not given here. Peptide text beside a SMILES is read from it. * marks the point of attachment. Biotin = O=C1N[C@H]2[C@H](CS[C@H]2CCCCC(=O)*)N1; pS = N[C@@H](COP(=O)(O)O)C(=O)O
What was measured:
HEK293 cells = experiment: 53BP1 retention at sites of DNA damage; type: cell-based; settings: HEK293, 10 Gy IR, 45 min recovery
FLAG-hPTIP = experiment: Co-immunoprecipitation of mutant HA-53BP1 with FLAG-hPTIP after IR; type: cell-based, human; settings: HEK293, IR 0 or 20 Gy, anti-FLAG immunoprecipitates
Method in brief: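 HEK293 cells in DMEM with 10% FBS and penicillin/streptomycin at 37°C, 5% CO2. Cells co-transfected by calcium phosphate with FLAG-hPTIP and full-length HA-53BP1 carrying Ser/Thr→Ala mutations at ATM S/T-Q motifs. Cells irradiated at 0 or 20 Gy and lysed. Anti-FLAG immunoprecipitates run on SDS–PAGE and western blotted to detect co-precipitated 53BP1.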

[1] = tested on: 53BP1 Ser25 phosphorylation in HEK293 cells; experiment: IR-induced phosphorylation of 53BP1 Ser25 in HEK293 cells; type: cell-based; settings: 10 μM inhibitor pre-incubated 1 h, IR 10 Gy, western blot
[2] = molecular target: hPTIP BRCT domain pair C2 (Homo sapiens, UniProt Q6ZW49); experiment: BiaCore binding to hPTIP BRCT pair C2 alone
[3] = molecular target: hPTIP-BRCT pair C1 + C2 W676A (Homo sapiens, UniProt Q6ZW49, W676A); experiment: BiaCore binding to hPTIP BRCT pair C1 + C2 W676A
hPTIP-BRCT pair C1 + C2 W676A, sequence (Q6ZW49 590-1069 W676A): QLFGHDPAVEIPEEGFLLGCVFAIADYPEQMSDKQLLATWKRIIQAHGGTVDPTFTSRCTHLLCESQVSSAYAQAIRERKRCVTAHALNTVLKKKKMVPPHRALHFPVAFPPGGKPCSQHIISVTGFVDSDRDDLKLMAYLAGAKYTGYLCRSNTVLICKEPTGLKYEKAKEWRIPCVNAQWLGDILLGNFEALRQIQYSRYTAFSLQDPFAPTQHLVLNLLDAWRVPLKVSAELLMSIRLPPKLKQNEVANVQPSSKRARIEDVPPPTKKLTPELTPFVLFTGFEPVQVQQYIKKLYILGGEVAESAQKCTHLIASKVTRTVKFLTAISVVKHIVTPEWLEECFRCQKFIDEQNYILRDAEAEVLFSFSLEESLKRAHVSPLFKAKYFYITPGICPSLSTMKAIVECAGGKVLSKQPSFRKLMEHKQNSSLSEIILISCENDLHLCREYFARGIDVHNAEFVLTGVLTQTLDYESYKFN

[4] = molecular target: hPTIP-BRCT pair C1 + C2 W929A (Homo sapiens, UniProt Q6ZW49, W929A); experiment: BiaCore binding to hPTIP BRCT pair C1 + C2 W929A
hPTIP-BRCT pair C1 + C2 W929A, sequence (Q6ZW49 590-1069 W929A): as the sequence (Q6ZW49 590-1069 W676A) above, with A87W, W340A counted along it

[5] = molecular target: 53BP1 peptide Non(P), biotin-… (human); experiment: SPR
[6] = molecular target: 53BP1 peptide Ser25(P), biotin-…p… (human); experiment: SPR
53BP1 peptide Ser25(P), biotin-…p… (human), sequence (Q12888 16-35): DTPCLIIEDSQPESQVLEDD

[7] = molecular target: S-Q-V-F (P) peptide, biotin-GAAYDI-pSQ-VFPFAKKK
full-length HA-53BP1 = experiment: Co-immunoprecipitation of mutant FLAG-hPTIP with HA-53BP1 after IR; type: cell-based, human; settings: HEK293, IR 0 or 20 Gy, anti-FLAG immunoprecipitates
U2OS cells = experiment: hPTIP nuclear focus formation after IR in U2OS cells; type: cell-based; settings: 15 Gy IR, 45 min recovery
Method in brief: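 U2OS cells on glass coverslips transiently transfected with wild-type or point-mutant FLAG-hPTIP. Irradiated 0 or 15 Gy, recovered 45 min at 37°C, then fixed, permeabilised and blocked. Anti-FLAG or anti-53BP1 (1 µg/ml) 60 min at room temperature, then Alexa488/594 secondaries (2 µg/ml) 60 min. Fluorescence microscopy; anti-FLAG foci counted in ~200 transfected cells; mean ± SD.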

[8] = tested on: BRCA1 Ser1524 phosphorylation in HEK293 cells; experiment: IR-induced phosphorylation of BRCA1 at Ser1524; type: cell-based; settings: HEK293, IR 3 Gy, siRNA depletion or rescue, western blot
53BP1 [9] = experiment: GST-hPTIP BRCT retrieval of 53BP1 from extracts of irradiated HEK 293 cells; type: binding, human; settings: GST fusion on glutathione-sepharose, HEK 293 extract, 10 Gy IR, western blot
[10] = tested on: Chk2 Thr68 phosphorylation in HEK293 cells; experiment: IR-induced phosphorylation of Chk2 at Thr68; type: cell-based; settings: HEK293, IR 3 Gy, siRNA depletion or rescue, western blot
[11] = molecular target: GST-hPTIP (590–1069) W676A (human, UniProt Q6ZW49 590-1069, W676A); experiment: SPR
GST-hPTIP (590–1069) W676A, sequence (Q6ZW49 590-1069 W676A): as the sequence (Q6ZW49 590-1069 W676A) above

[12] = molecular target: GST-hPTIP (590–1069) W929A (human, UniProt Q6ZW49 590-1069, W929A); experiment: SPR
53BP1 [13] = settings: previous report; ref [4]; cited from earlier work

In the case of 53BP1 Ser25Ala mutant, the “retention at sites of DNA damage” value (HEK293 cells) is reported as “indistinguishable from the wild-type protein” and the “IR-induced interaction of 53BP1 with hPTIP” value (FLAG-hPTIP) is reported as “abolished”.

In the case of `O=c1cc(-c2cccc3c2Sc2ccccc2S3)oc(N2CCOCC2)c1` [KU55933], the “IR-induced phosphorylation of 53BP1 Ser25” value [1] is reported as “not in cells pre-incubated with the ATM-specific inhibitor KU55933”.

In the case of `O=c1cc(N2CCOCC2)oc2c(-c3cccc4c3sc3ccccc34)cccc12` [NU7441], the “IR-induced phosphorylation of 53BP1 Ser25” value [1] is reported as “did not affect IR-induced phosphorylation of 53BP1 Ser25”.

For `CC[C@H](C)[C@H](NC(=O)[C@H](CC(=O)O)NC(=O)[C@H](Cc1ccc(O)cc1)NC(=O)[C@H](C)NC(=O)[C@H](C)NC(=O)CNC(=O)CCCC[C@@H]1SC[C@@H]2NC(=O)N[C@@H]21)C(=O)N[C@@H](COP(=O)(O)O)C(=O)N[C@@H](CCC(N)=O)C(=O)N[C@H](C(=O)N[C@@H](Cc1ccccc1)C(=O)N1CCC[C@H]1C(=O)N[C@@H](Cc1ccccc1)C(=O)N[C@@H](C)C(=O)N[C@@H](CCCCN)C(=O)N[C@@H](CCCCN)C(=O)N[C@@H](CCCCN)C(=O)O)C(C)C` [S-Q-V-F peptide] (Biotin-GAAYDI[pS]QVFPFAKKK-OH), the Kd [2] was roughly 0.273 µM.

For `CC[C@H](C)[C@H](NC(=O)[C@H](CC(C)C)NC(=O)[C@H](CS)NC(=O)[C@@H]1CCCN1C(=O)[C@@H](NC(=O)[C@H](CC(=O)O)NC(=O)CCCC[C@@H]1SC[C@@H]2NC(=O)N[C@@H]21)[C@@H](C)O)C(=O)N[C@H](C(=O)N[C@@H](CCC(=O)O)C(=O)N[C@@H](CC(=O)O)C(=O)N[C@@H](COP(=O)(O)O)C(=O)N[C@@H](CCC(N)=O)C(=O)N1CCC[C@H]1C(=O)N[C@@H](CCC(=O)O)C(=O)N[C@@H](CO)C(=O)N[C@@H](CCC(N)=O)C(=O)N[C@H](C(=O)N[C@@H](CC(C)C)C(=O)N[C@@H](CCC(=O)O)C(=O)N[C@@H](CC(=O)O)C(=O)N[C@@H](CC(=O)O)C(=O)O)C(C)C)[C@@H](C)CC` [Ser25(P)] (Biotin-DTPCLIIED[pS]QPESQVLEDD-OH), the Kd [3] was greater than 1000 µM and the Kd [4] was greater than 1000 µM.

“GST-hPTIP (590–1069) (BRCT pairs C1 + C2) (from UniProt Q6ZW49 590-1069) (domain or fragment)” gave a Kd [5] greater than 1000 µM and a Kd [6] of 0.526 µM.

“GST-hPTIP (862–1069) (BRCT pair C2) (from UniProt Q6ZW49 862-1069) (domain or fragment)” showed a Kd [7] of 0.273 µM.

With R910Q the “binding of hPTIP to 53BP1 in IR-treated cells” value (from here on “binding of hPTIP to 53BP1”) (full-length HA-53BP1) was “abolished”, the “nuclear focus formation after IR” value (U2OS cells) was “little effect on the ability of hPTIP to form foci after IR” and the “phosphorylation of BRCA1 at Ser1524” value [8] was “could not”.

With W676A the “binding of hPTIP to 53BP1” value (full-length HA-53BP1) was “abolished”, the “retrieval of 53BP1 from cell extracts” value (53BP1 [9]) was “prevented” and the “nuclear focus formation after IR” value (U2OS cells) was “prevented focus formation”. For the same molecule, the “number of nuclear foci per cell, after IR” value (U2OS cells; ∼200 transfected cells, almost all cells) was less than 10 foci.

With W929A the “binding of hPTIP to 53BP1” value (full-length HA-53BP1) was “abolished” and the “nuclear focus formation after IR” value (U2OS cells) was “prevented focus formation”.

In the case of “mutation of Ser29: 53BP1 with Ser29 singly mutated”, the “IR-induced interaction of 53BP1 with hPTIP” value (FLAG-hPTIP) is reported as “no effect”.

For “wild-type 53BP1: HA-53BP1 carrying a silent mutation, refractory to silencing by siRNA”, the “phosphorylation of Chk2 at Thr68” value [10] was “could rescue”.

With Biotin-DTPCLIIED[pS]QPESQVLEDD [53BP1 peptide Ser25(P), biotin-DTPCLIIEDpSQPESQVLEDD] the Kd [11] was greater than 1000 µM and the Kd [12] was greater than 1000 µM.

B1: hPTIP BRCT pair C2: bacterially expressed GST-hPTIP (862–1069) (protein, UniProt Q6ZW49 862-1069, looked up, fragment)
chain: TPELTPFVLFTGFEPVQVQQYIKKLYILGGEVAESAQKCTHLIASKVTRTVKFLTAISVVKHIVTPEWLEECFRCQKFIDEQNYILRDAEAEVLFSFSLEESLKRAHVSPLFKAKYFYITPGICPSLSTMKAIVECAGGKVLSKQPSFRKLMEHKQNSSLSEIILISCENDLHLCREYFARGIDVHNAEFVLTGVLTQTLDYESYKFN
modifications: GST tag
For B1, the “retrieval of phosphorylated 53BP1 from extracts of irradiated cells” value (53BP1 [13]) is given as “could retrieve phosphorylated 53BP1 from extracts of irradiated cells”.

Source: publication PMC2018624 (Nucleic Acids Research, 2007)
